In brackets after ≈: the same amount, converted by molar mass.

Lanosterol 14-alpha demethylase (Candida albicans (strain SC5314 / ATCC MYA-2876) (Yeast), UniProt P10613), sequence (P10613 whole entry): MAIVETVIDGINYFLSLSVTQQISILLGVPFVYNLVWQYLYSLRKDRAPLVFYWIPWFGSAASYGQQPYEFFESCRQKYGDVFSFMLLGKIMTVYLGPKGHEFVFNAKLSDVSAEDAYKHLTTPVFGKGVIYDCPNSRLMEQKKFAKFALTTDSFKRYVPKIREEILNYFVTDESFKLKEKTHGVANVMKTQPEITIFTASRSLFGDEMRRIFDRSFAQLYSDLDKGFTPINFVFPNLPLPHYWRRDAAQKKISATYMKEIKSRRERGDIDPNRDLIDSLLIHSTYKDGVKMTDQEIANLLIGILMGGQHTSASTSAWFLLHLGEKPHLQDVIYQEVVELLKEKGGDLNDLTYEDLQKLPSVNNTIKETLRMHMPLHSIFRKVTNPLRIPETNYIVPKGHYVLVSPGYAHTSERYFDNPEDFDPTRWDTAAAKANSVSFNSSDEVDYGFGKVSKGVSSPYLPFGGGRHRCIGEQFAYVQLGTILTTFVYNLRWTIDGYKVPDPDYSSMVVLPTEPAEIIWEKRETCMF

The target in one series is Lanosterol 14-alpha demethylase (Candida albicans (strain SC5314 / ATCC MYA-2876) (Yeast), UniProt P10613). Description: Inhibition of Candida albicans CYP51 assessed as reduction in [3-3H]lanosterol 14alpha-demethylation at 0.75 uM preincubated for 60 secs followed by NADPH addition measured after 60 mins by RP-HPLC analysis relative to control. Conditions: 1 h. Summed up:
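C. albicans CYP51 expressed in E. coli and purified, 0.5 μM, with 1.0 μM rat NADPH-P450 reductase, dilauroylphosphatidylcholine and isocitrate dehydrogenase/isocitrate regeneration in 50 mM potassium phosphate pH 7.2, 10% glycerol, 0.1% Triton X-100. Substrate 25 μM final; inhibitor:enzyme:substrate 1.5:1:50. 37 °C, started with 100 μM NADPH. Sterols extracted with EtOAc, radio-HPLC. Triplicate, mean ± SD.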
For `O=C(N[C@@H](Cn1ccnc1)c1ccc(Cl)cc1Cl)c1ccc(-c2nnc(-c3ccccc3)o2)cc1`, the inhibition at 0.75 µM was 20%.

Consider `O=C(N[C@@H](Cn1ccnc1)c1ccc(Cl)cc1Cl)c1ccc(-c2nnc(-c3cc(F)cc(-c4ccccn4)c3)o2)cc1`, for which the inhibition at 0.75 µM worked out at 87%.

The target in another series is Lanosterol 14-alpha demethylase (Aspergillus) (UniProt B8NUK6+Q9P8R0+G4WW85). The series can be described thus: Inhibition of Aspergillus fumigatus CYP51 assessed as reduction in [3-3H]eburicol 14alpha-demethylation at 0.75 uM preincubated for 60 secs followed by NADPH addition measured after 60 mins by RP-HPLC analysis relative to control.
Details: not given
In a few lines:
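E. coli-expressed, purified CYP51 (0.5 μM) with rat NADPH-P450 reductase (1.0 μM), 100 μM dilauroylphosphatidylcholine, isocitrate dehydrogenase/isocitrate NADPH regeneration, in 50 mM K phosphate pH 7.2 with 10% glycerol and 0.1% Triton X-100. [3-3H]eburicol 25 μM final, inhibitor 0.75 μM final (1.5:1:50 inhibitor:enzyme:substrate), 37 °C. Started with 100 μM NADPH, 60 min, EtOAc extraction, radio-HPLC. Percent inhibition, triplicate, mean ± SD.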
With `O=C(N[C@@H](Cn1ccnc1)c1ccc(Cl)cc1Cl)c1ccc(-c2nnc(-c3ccccc3)o2)cc1`, the inhibition came to 24%.

Consider `O=C(N[C@@H](Cn1ccnc1)c1ccc(Cl)cc1Cl)c1ccc(-c2nnc(-c3cc(F)cc(-c4ccccn4)c3)o2)cc1`, for which the inhibition is 80%.

Test system in a further series: not listed separately
Description: Lipophilicity, log P of the compound. Format: physicochemical. Particulars: octanol/water.
As to `O=C(N[C@@H](Cn1ccnc1)c1ccc(Cl)cc1Cl)c1ccc(-c2nnc(-c3ccccc3)o2)cc1`, the logP came out at 4.57.

Turning to `O=C(N[C@@H](Cn1ccnc1)c1ccc(Cl)cc1Cl)c1ccc(-c2nnc(-c3cc(F)cc(-c4ccccn4)c3)o2)cc1`, the logP was 5.49.

In a further series the target is T1, Lanosterol 14-alpha demethylase (Aspergillus, UniProt B8NUK6+G4WW85+Q9P8R0).
T1 sequence (B8NUK6 whole entry): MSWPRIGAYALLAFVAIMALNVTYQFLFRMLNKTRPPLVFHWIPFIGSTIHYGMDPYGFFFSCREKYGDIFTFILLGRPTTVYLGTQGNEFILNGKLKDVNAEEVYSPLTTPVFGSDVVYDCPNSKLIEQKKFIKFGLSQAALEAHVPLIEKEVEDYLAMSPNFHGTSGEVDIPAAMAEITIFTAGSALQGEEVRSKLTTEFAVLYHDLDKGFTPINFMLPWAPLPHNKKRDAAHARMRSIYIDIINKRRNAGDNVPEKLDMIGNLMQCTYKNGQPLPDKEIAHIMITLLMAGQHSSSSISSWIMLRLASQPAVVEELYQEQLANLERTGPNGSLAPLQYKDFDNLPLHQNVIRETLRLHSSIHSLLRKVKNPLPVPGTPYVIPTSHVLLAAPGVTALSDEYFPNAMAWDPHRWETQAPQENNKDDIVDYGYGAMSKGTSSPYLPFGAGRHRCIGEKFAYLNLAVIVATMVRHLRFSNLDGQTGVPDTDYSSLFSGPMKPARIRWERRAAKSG
T1 sequence (Q9P8R0 whole entry): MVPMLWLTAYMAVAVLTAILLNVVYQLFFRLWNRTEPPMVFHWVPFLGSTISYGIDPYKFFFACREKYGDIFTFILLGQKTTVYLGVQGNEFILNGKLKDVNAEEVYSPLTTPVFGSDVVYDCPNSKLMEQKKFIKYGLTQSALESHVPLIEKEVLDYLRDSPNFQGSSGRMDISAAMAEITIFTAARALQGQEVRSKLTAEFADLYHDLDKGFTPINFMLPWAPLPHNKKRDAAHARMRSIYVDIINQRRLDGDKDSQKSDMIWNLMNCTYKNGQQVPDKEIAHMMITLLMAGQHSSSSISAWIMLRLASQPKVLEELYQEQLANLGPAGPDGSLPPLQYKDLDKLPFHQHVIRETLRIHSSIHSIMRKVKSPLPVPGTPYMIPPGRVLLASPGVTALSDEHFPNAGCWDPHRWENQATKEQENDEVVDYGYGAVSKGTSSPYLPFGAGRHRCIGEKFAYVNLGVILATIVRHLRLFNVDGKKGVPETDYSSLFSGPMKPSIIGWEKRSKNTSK
T1 sequence (G4WW85 whole entry): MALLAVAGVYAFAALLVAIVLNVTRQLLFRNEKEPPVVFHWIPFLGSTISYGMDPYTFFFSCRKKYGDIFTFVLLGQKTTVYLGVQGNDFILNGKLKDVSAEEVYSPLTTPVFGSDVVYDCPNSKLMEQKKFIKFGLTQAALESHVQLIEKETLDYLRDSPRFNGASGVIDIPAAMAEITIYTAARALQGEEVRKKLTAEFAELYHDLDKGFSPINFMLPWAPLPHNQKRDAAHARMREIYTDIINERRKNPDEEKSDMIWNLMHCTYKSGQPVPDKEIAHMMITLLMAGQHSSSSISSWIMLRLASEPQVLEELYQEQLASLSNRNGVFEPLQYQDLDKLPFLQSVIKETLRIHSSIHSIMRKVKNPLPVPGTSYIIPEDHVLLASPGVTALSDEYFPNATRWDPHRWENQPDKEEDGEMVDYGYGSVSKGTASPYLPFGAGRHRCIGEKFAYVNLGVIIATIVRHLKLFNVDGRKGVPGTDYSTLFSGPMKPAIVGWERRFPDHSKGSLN
Description: Binding affinity to Aspergillus fumigatus CYP51 by spectral titration method. Particulars: read-out: Kd(app). Summed up:
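Purified CYP51 at 0.5 μM in 5 cm path cuvettes, titrated from 0.2 mM DMSO stocks over 0.1–0.8 μM ligand. Type II red shift of the Soret band (417 to 424 nm) followed as ΔA (Amax−Amin) in difference spectra. Kd obtained by fitting to the quadratic tight-binding equation using total ligand and enzyme concentrations.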
Consider `O=C(N[C@@H](Cn1ccnc1)c1ccc(Cl)cc1Cl)c1ccc(-c2nnc(-c3ccccc3)o2)cc1`, for which the Kd was determined as 203 nM.

Consider `O=C(N[C@@H](Cn1ccnc1)c1ccc(Cl)cc1Cl)c1ccc(-c2nnc(-c3cc(F)cc(-c4ccccn4)c3)o2)cc1`, for which the Kd was 61 nM.

Test system in another series: not listed separately
The series can be described thus: Half life in human liver microsomes at 1 uM preincubated for 5 mins followed by NADPH addition measured up to 45 mins by LC-MS/MS analysis. It counts as ADME, microsome. Conditions: 0.75 h. In a few lines: (§1)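 Pooled liver microsomes (0.5 mg/mL; male CD-1 mouse, male Sprague Dawley rat, or mixed-gender human) with 1 μM compound in 100 mM potassium phosphate pH 7.4, 3 mM MgCl2, 37 °C with shaking. 5 min preincubation, then 1 mM NADPH. Aliquots at 0, 3, 7, 15, 25, 45 min quenched in cold CH3CN with carbamazepine internal standard, then LC/MS/MS. Triplicate; T1/2 = ln2/k from the slope of ln % remaining versus time.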
(Liver microsomes are a subcellular fraction often used to study metabolism.)
`O=C(N[C@@H](Cn1ccnc1)c1ccc(Cl)cc1Cl)c1ccc(-c2nnc(-c3ccccc3)o2)cc1`: the t1/2 amounted to 2.5 h.

`O=C(N[C@@H](Cn1ccnc1)c1ccc(Cl)cc1Cl)c1ccc(-c2nnc(-c3cc(F)cc(-c4ccccn4)c3)o2)cc1` came in with a t1/2 of 0.217 h.

Test system in the next series: not listed separately
Description: Half life in Sprague-Dawley rat liver microsomes at 1 uM preincubated for 5 mins followed by NADPH addition measured up to 45 mins by LC-MS/MS analysis. Particulars: 0.75 h. Format: ADME, microsome. In a few lines: as §1
`O=C(N[C@@H](Cn1ccnc1)c1ccc(Cl)cc1Cl)c1ccc(-c2nnc(-c3ccccc3)o2)cc1` gave a t1/2 of 1.77 h.

In turn, `O=C(N[C@@H](Cn1ccnc1)c1ccc(Cl)cc1Cl)c1ccc(-c2nnc(-c3cc(F)cc(-c4ccccn4)c3)o2)cc1` had a t1/2 of 1.3 h.

Test system in the next series: not listed separately
Description: Half life in CD-1 mouse liver microsomes at 1 uM preincubated for 5 mins followed by NADPH addition measured up to 45 mins by LC-MS/MS analysis. It counts as ADME, microsome. Conditions: 0.75 h. Summed up:
as §1
With `O=C(N[C@@H](Cn1ccnc1)c1ccc(Cl)cc1Cl)c1ccc(-c2nnc(-c3ccccc3)o2)cc1`, the t1/2 worked out at 1.03 h.

`O=C(N[C@@H](Cn1ccnc1)c1ccc(Cl)cc1Cl)c1ccc(-c2nnc(-c3cc(F)cc(-c4ccccn4)c3)o2)cc1` displayed a t1/2 of 1.65 h.

In another series the test system is Aspergillus fumigatus. The series can be described thus: Antifungal activity against Aspergillus fumigatus 1022 after 48 hrs by CLSI M38-A2 protocol based assay. Format: functional. Conditions: Aspergillus fumigatus, 1022, 48 h; read-out: MIC100.
As for `O=C(N[C@@H](Cn1ccnc1)c1ccc(Cl)cc1Cl)c1ccc(-c2nnc(-c3ccccc3)o2)cc1`, the MIC stood at 0.48 µg/mL (≈ 0.952 µM).

The next series deals with Aspergillus fumigatus. Description: Antifungal activity against Aspergillus fumigatus 32820 after 48 hrs by CLSI M38-A2 protocol based assay. Format: functional. Particulars: Aspergillus fumigatus, 32820, 48 h; read-out: MIC100.
For the compound `O=C(N[C@@H](Cn1ccnc1)c1ccc(Cl)cc1Cl)c1ccc(-c2nnc(-c3ccccc3)o2)cc1`, the MIC was 0.08 µg/mL (≈ 0.159 µM).

Test system in the next series: not listed separately
Description: in vitro. Particulars: human, liver microsomes.
For the compound `O=C(N[C@@H](Cn1ccnc1)c1ccc(Cl)cc1Cl)c1ccc(-c2nnc(-c3ccccc3)o2)cc1`, the CLint scaled at 0.75 h, 1 µM was found to be 8.31 mL/min/kg.

The compound `O=C(N[C@@H](Cn1ccnc1)c1ccc(Cl)cc1Cl)c1ccc(-c2nnc(-c3cc(F)cc(-c4ccccn4)c3)o2)cc1` yielded a CLint scaled at 0.75 h, 1 µM of 96.6 mL/min/kg.

Test system in a further series: not listed separately
The series can be described thus: in vitro. Particulars: human, liver microsomes. This is another data set of the same source.
Take `O=C(N[C@@H](Cn1ccnc1)c1ccc(Cl)cc1Cl)c1ccc(-c2nnc(-c3ccccc3)o2)cc1`: the CLhep predicted at 0.75 h, 1 µM is 5.95 mL/min/kg.

In the case of `O=C(N[C@@H](Cn1ccnc1)c1ccc(Cl)cc1Cl)c1ccc(-c2nnc(-c3cc(F)cc(-c4ccccn4)c3)o2)cc1`, the CLhep predicted at 0.75 h, 1 µM was 17.3 mL/min/kg.

Test system in a further series: not listed separately
Description: in vitro. Conditions: Sprague-Dawley, rat, liver microsomes.
For `O=C(N[C@@H](Cn1ccnc1)c1ccc(Cl)cc1Cl)c1ccc(-c2nnc(-c3ccccc3)o2)cc1`, the CLint scaled at 0.75 h, 1 µM was 26.4 mL/min/kg.

In turn, `O=C(N[C@@H](Cn1ccnc1)c1ccc(Cl)cc1Cl)c1ccc(-c2nnc(-c3cc(F)cc(-c4ccccn4)c3)o2)cc1` had a CLint scaled at 0.75 h, 1 µM of 36 mL/min/kg.

Test system in the next series: not listed separately
Description: in vitro. Conditions: Sprague-Dawley, rat, liver microsomes. This is another data set of the same source.
Consider `O=C(N[C@@H](Cn1ccnc1)c1ccc(Cl)cc1Cl)c1ccc(-c2nnc(-c3ccccc3)o2)cc1`, for which the CLhep predicted at 0.75 h, 1 µM was 19.2 mL/min/kg.

As to `O=C(N[C@@H](Cn1ccnc1)c1ccc(Cl)cc1Cl)c1ccc(-c2nnc(-c3cc(F)cc(-c4ccccn4)c3)o2)cc1`, the CLhep predicted at 0.75 h, 1 µM is 24 mL/min/kg.

Test system in a further series: not listed separately
Description: in vitro. Particulars: CD-1, mouse, liver microsomes.
`O=C(N[C@@H](Cn1ccnc1)c1ccc(Cl)cc1Cl)c1ccc(-c2nnc(-c3ccccc3)o2)cc1` showed a CLint scaled at 0.75 h, 1 µM of 87 mL/min/kg.

Regarding `O=C(N[C@@H](Cn1ccnc1)c1ccc(Cl)cc1Cl)c1ccc(-c2nnc(-c3cc(F)cc(-c4ccccn4)c3)o2)cc1`, the intrinsic metabolic clearance (CLint scaled) at 0.75 h, 1 µM was found to be 55 mL/min/kg.

Test system in the next series: not listed separately
The series can be described thus: in vitro. Particulars: CD-1, mouse, liver microsomes. The source holds these as a separate data set.
Consider `O=C(N[C@@H](Cn1ccnc1)c1ccc(Cl)cc1Cl)c1ccc(-c2nnc(-c3ccccc3)o2)cc1`, for which the CLhep predicted at 0.75 h, 1 µM was 44 mL/min/kg.

As for `O=C(N[C@@H](Cn1ccnc1)c1ccc(Cl)cc1Cl)c1ccc(-c2nnc(-c3cc(F)cc(-c4ccccn4)c3)o2)cc1`, the CLhep predicted at 0.75 h, 1 µM is 34 mL/min/kg.

The next series relates to Aspergillus fumigatus. Description: Antifungal activity against Aspergillus fumigatus after 48 hrs.
Details: not given
Consider `O=C(N[C@@H](Cn1ccnc1)c1ccc(Cl)cc1Cl)c1ccc(-c2nnc(-c3ccccc3)o2)cc1`, for which the MIC is 0.5 µg/mL (≈ 0.991 µM).

What is called inhibition is the relative decrease from the control value, in per cent. As a reminder, the logP is the decadic logarithm of the partition coefficient of the neutral form, usually between octanol and water. A word on the CLint scaled: it is the capacity of the preparation to metabolise the compound, expressed as a volume cleared per time. Low readings indicate greater metabolic stability, high ones faster metabolism.

(Values after ChEMBL document CHEMBL4118269 (J Med Chem, 2018).)
